# Assay results reported in BindingDB's records for doi:10.1021/acs.jmedchem.5b01762 (University of Illinois At Chicago, 2016).
# pIC50: −log10 of the molar value.
# Legend:
# [1] = target: T1, DNA repair protein RAD51 homolog 1 (Homo sapiens, UniProt Q06609); experiment: Inhibition of human N-terminal 6-histidine/Avi-tagged recombinant RAD51 expressed in Escherichia coli BL21(DE3) assessed as D-loop formation using 5'-32P-labeled 90-mer ssDNA as substrate preincubated for 10 mins followed by substrate addition with subsequent incubation with substrate for 5 mins measured after 20 mins in presence of supercoiled pRS306 dsDNA by agarose gel electrophoresis
# T1 sequence (Q06609 whole entry): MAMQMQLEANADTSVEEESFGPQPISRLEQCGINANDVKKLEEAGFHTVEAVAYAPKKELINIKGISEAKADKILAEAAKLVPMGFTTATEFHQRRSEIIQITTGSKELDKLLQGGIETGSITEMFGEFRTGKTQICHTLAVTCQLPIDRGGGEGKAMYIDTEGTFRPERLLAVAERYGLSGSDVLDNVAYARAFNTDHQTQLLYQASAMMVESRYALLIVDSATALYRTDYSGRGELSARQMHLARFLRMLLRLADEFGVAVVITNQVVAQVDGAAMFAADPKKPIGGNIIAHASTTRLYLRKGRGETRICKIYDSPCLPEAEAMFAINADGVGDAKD
# [2] = target: T1, DNA repair protein RAD51 homolog 1; experiment: Inhibition of Escherichia coli BL21(DE3) expressing human N-terminal 6-histidine/Avi-tagged RAD51 binding to 5'-Alexa488-oligo-dT45 ssDNA preincubated for 40 mins followed by substrate addition measured after 40 mins by fluorescence polarization based microplate method
# Summary of the method: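 Human RAD51 preincubated with compound in DMSO at 37 °C for 40 min, then 5'-Alexa488-oligo-dT45 added and incubated another 40 min at 37 °C. Buffer: 20 mM HEPES pH 7.5, 2 mM ATP, 10 mM MgCl2, 0.1 mM TCEP. IC50 from least-squares dose–response fits with standard error.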
compound,measurement,setting,value
COc1ccc2c(c1)NC(c1ccc(N(C)C)cc1)c1cccn1-2 (configuration not stated),pIC50,[1],< 4.00
same,pIC50,[2],< 4.00
